ChEMBL document CHEMBL3576784, “Azolylthioacetamide: A Highly Promising Scaffold for the Development of Metallo-β-lactamase Inhibitors” (ACS Med Chem Lett, 2015)
The source made the active and inactive calls. The calls are words filed in the database; no cut-off is given here.

Key:
[1] = Inhibition of metallo-beta-lactamase NDM1 (unknown origin) expressed in Escherichia coli BL21(DE3) up to 10 uM using cefazolin V substrate pre-incubated for 30 mins by Lineweaver-Burk plot method
[2] = target: Metallo-beta-lactamase type 2 (Bacteroides fragilis) (UniProt P25910); assay: Inhibition of Bacteroides fragilis metallo-beta-lactamase CcrA expressed in Escherichia coli BL21(DE3) up to 10 uM using cefazolin V substrate pre-incubated for 30 mins by Lineweaver-Burk plot method
[3] = target: T1, Beta-lactamase IMP-1 (Pseudomonas aeruginosa) (UniProt Q8G9Q0); assay: Inhibition of Pseudomonas aeruginosa metallo-beta-lactamase IMP1 expressed in Escherichia coli BL21(DE3) assessed as imipenem antimicrobial MIC incubated at 37 degC for 12 hrs by macrodilution (tube) broth method (reference value: […] ug/mL)
T1 sequence (whole entry): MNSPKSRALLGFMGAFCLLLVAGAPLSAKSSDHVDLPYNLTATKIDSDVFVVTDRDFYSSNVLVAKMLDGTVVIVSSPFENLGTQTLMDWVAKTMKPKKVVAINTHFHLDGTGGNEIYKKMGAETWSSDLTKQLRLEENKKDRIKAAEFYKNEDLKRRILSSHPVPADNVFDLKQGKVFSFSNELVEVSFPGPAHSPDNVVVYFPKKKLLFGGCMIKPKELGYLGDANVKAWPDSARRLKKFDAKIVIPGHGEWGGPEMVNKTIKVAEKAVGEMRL

[4] = Inhibition of metallo-beta-lactamase NDM1 (unknown origin) expressed in Escherichia coli BL21(DE3) assessed as cefalexin V antimicrobial MIC incubated at 37 degC for 12 hrs by macrodilution (tube) broth method (reference value: 4 ug/mL)
Summary of the method: (§1)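 β-Lactam antibiotic MIC (μg/mL) against E. coli BL21(DE3) carrying plasmids pMSZ02-CcrA, pET26b-NDM-1, pET26b-ImiS or pET26b-L1. Measured with and without test compound at 16 μg/mL.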

[5] = target: Beta-lactamase (Aeromonas veronii) (UniProt O31272); assay: Inhibition of Aeromonas veronii metallo-beta-lactamase ImiS expressed in Escherichia coli BL21(DE3) assessed as imipenem antimicrobial MIC incubated at 37 degC for 12 hrs by macrodilution (tube) broth method; summary of the method: as §1
Klebsiella pneumoniae = assay: Inhibition of Klebsiella pneumoniae metallo-beta-lactamase expressed in Escherichia coli BL21(DE3) assessed as imipenem antimicrobial MIC incubated at 37 degC for 12 hrs by macrodilution (tube) broth method
[6] = target: Metallo-beta-lactamase type 2 (Bacteroides fragilis) (UniProt P25910); assay: Inhibition of Bacteroides fragilis metallo-beta-lactamase CcrA expressed in Escherichia coli BL21(DE3) assessed as cefalexin V antimicrobial MIC incubated at 37 degC for 12 hrs by macrodilution (tube) broth method (reference value: 4 ug/mL); summary of the method: as §1
[7] = target: Beta-lactamase L1 (Stenotrophomonas maltophilia) (UniProt P52700); assay: Inhibition of Stenotrophomonas maltophilia metallo-beta-lactamase L1 expressed in Escherichia coli BL21(DE3) assessed as cefalexin V antimicrobial MIC incubated at 37 degC for 12 hrs by macrodilution (tube) broth method (reference value: 8 ug/mL); summary of the method: as §1
[8] = target: Beta-lactamase L1 (Stenotrophomonas maltophilia) (UniProt P52700); assay: Inhibition of Stenotrophomonas maltophilia metallo-beta-lactamase L1 expressed in Escherichia coli BL21(DE3) up to 10 uM using cefazolin V substrate pre-incubated for 30 mins by Lineweaver-Burk plot method

Beta-lactamase L1 (Stenotrophomonas maltophilia), sequence (P52700 34-290 limits assumed): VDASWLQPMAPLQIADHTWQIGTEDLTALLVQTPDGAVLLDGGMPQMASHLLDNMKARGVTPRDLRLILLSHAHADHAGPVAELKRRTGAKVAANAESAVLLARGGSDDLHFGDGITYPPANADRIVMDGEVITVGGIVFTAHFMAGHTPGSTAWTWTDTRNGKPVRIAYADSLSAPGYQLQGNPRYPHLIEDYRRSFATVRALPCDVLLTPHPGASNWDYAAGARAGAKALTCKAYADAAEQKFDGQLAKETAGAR
Beta-lactamase (Aeromonas veronii), sequence (O31272 as listed by the source): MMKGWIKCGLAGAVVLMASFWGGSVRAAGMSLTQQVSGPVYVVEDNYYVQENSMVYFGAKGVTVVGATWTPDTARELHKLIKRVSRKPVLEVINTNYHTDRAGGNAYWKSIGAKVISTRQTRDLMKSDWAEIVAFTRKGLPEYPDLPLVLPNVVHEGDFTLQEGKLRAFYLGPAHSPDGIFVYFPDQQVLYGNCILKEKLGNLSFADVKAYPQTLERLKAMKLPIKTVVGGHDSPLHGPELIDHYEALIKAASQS
Metallo-beta-lactamase type 2 (Bacteroides fragilis), sequence (P25910 whole entry): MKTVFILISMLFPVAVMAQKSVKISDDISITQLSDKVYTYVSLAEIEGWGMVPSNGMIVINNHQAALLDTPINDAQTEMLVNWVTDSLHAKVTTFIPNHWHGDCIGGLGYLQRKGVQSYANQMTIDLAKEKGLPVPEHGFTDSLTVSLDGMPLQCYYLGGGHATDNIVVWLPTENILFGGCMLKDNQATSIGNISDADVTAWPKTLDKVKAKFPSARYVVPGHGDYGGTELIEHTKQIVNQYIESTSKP

inhibition [1] | inhibition [2] | MIC [3] | MIC [4] | MIC [5] | MIC (Klebsiella pneumoniae) | MIC [6] | MIC [7] | inhibition [8] | Compound
inactive | inactive | < 0.125 µg/mL | 4 µg/mL | < 0.125 µg/mL | 0.5 µg/mL | 0.5 µg/mL | 64 µg/mL | inactive | O=C(CSc1nnc(-c2ccccc2C(=O)O)[nH]1)Nc1cccc(Cl)c1
inactive | inactive | 0.25 µg/mL | 4 µg/mL | 1 µg/mL | 0.5 µg/mL | 4 µg/mL | 8 µg/mL | inactive | O=C(CSc1nnc(-c2ccccc2C(=O)O)[nH]1)Nc1ccccc1
inactive | inactive | < 0.125 µg/mL | 4 µg/mL | 1 µg/mL | 0.5 µg/mL | < 0.125 µg/mL | 8 µg/mL | inactive | O=C(CSc1nnc(-c2ccccc2C(=O)O)[nH]1)Nc1nc2ccccc2s1
inactive | inactive | 0.25 µg/mL | 4 µg/mL | 1 µg/mL | 0.5 µg/mL | 4 µg/mL | 8 µg/mL | inactive | O=C(CSc1nnc(-c2ccccc2C(=O)O)[nH]1)Nc1nc2ccccc2[nH]1
inactive | inactive | < 0.125 µg/mL | 4 µg/mL | < 0.125 µg/mL | 0.5 µg/mL | 0.25 µg/mL | > 128 µg/mL | inactive | O=C(CSc1nnc(-c2ccccc2C(=O)O)[nH]1)Nc1ccccc1[N+](=O)[O-]
inactive | inactive | < 0.125 µg/mL | 4 µg/mL | 0.25 µg/mL | 0.5 µg/mL | 2 µg/mL | 64 µg/mL | inactive | O=C(CSc1nnc(-c2ccccc2C(=O)O)[nH]1)Nc1ccccc1Cl
inactive | inactive | < 0.125 µg/mL | 4 µg/mL | 1 µg/mL | 0.5 µg/mL | 4 µg/mL | 16 µg/mL | inactive | O=C(CSc1nnc(-c2ccccc2C(=O)O)[nH]1)NCc1ccccc1

Second part, the compound before the results:

Compound | inhibition [1] | inhibition [2] | MIC [3] | MIC [4] | MIC [5] | MIC (Klebsiella pneumoniae) | MIC [6] | MIC [7] | inhibition [8]
O=C(CSc1nnc(-c2ccccc2C(=O)O)[nH]1)Nc1cccc([N+](=O)[O-])c1 | inactive | inactive | < 0.125 µg/mL | 4 µg/mL | 0.25 µg/mL | 0.5 µg/mL | 2 µg/mL | 8 µg/mL | inactive
O=C(CSc1nnc(-c2ccccc2C(=O)O)[nH]1)Nc1ccc(Cl)cc1 | inactive | inactive | 0.25 µg/mL | 4 µg/mL | 0.5 µg/mL | 0.5 µg/mL | < 0.125 µg/mL | 8 µg/mL | inactive
O=C(O)CCc1nnc(SCC(=O)Nc2ccc(Cl)cc2)[nH]1 | inactive | inactive |  |  |  |  |  |  | inactive
O=C(CSc1nnc(-c2ccccc2C(=O)O)[nH]1)Nc1ccc([N+](=O)[O-])cc1 | inactive | inactive | 0.25 µg/mL | 4 µg/mL | 0.5 µg/mL | 0.5 µg/mL | 2 µg/mL | 16 µg/mL | inactive
O=C(O)CCc1nnc(SCC(=O)Nc2nc3ccccc3s2)[nH]1 | inactive | inactive |  |  |  |  |  |  | inactive
O=C(O)CCc1nnc(SCC(=O)Nc2ccccc2)[nH]1 | inactive | inactive |  |  |  |  |  |  | inactive
O=C(O)CCc1nnc(SCC(=O)Nc2nc3ccccc3[nH]2)[nH]1 | inactive | inactive |  |  |  |  |  |  | inactive
O=C(O)CCCc1nnc(SCC(=O)Nc2nc3ccccc3[nH]2)[nH]1 | inactive | inactive |  |  |  |  |  |  | inactive
